The values below come from ChEMBL document CHEMBL4765336, “Discovery of coumarin derivatives as potent and selective cyclin-dependent kinase 9 (CDK9) inhibitors with high antitumour activity” (Eur J Med Chem, 2020).

By IC50 is commonly meant the concentration that inhibits the measured activity by half. By half-life is commonly meant the time in which the quantity being followed falls by half.

For one data set, the system named is MOLM-13. Put plainly: Antiproliferative activity against human MOLM-13 cells assessed as inhibition of cell growth incubated for 72 hrs by Celltiter-Glo luminescent assay. Conditions: MOLM-13, 72 h. Type of data set: functional, cell-based. The method in brief:
(§1)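 Cells seeded in growth medium and held overnight at 37 °C; medium-only wells served as background. DMSO stocks were diluted in medium to 3× final and added; cells incubated 72 h at 37 °C, 5% CO2. Viability read by CellTiter-Glo luminescence after 60 min at room temperature. IC50 from curve fit, mean of duplicate.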
For orientation: Cellular ATP, detected with luciferase, serves as a proxy for viable cell number.

A further data set concerns NCI-N87. Put plainly: Antiproliferative activity against human NCI-N87 cells assessed as inhibition of cell growth incubated for 72 hrs by Celltiter-Glo luminescent assay. In kind it is functional, cell-based. The conditions noted are these: NCI-N87, 72 h. The method, boiled down: as §1
For data set [1], the system named is MV4-11. Put plainly: Antiproliferative activity against human MV4-11 cells assessed as inhibition of cell growth incubated for 72 hrs by Celltiter-Glo luminescent assay. The conditions noted are these: MV4-11, 72 h. In kind it is functional, cell-based. The method, boiled down: as §1
The next data set has as its system SW-620. Put plainly: Antiproliferative activity against human SW-620 cells assessed as inhibition of cell growth incubated for 72 hrs by Celltiter-Glo luminescent assay. Conditions: SW-620, 72 h. In kind it is functional, cell-based. The method, boiled down:
as §1

The next data set deals with BXPC-3. Put plainly: Antiproliferative activity against human BxPC3 cells assessed as inhibition of cell growth incubated for 72 hrs by Celltiter-Glo luminescent assay. In kind it is functional, cell-based. Conditions: BXPC-3, 72 h. The method, boiled down: as §1
In another data set the test system is NCI-H460. Put plainly: Antiproliferative activity against human NCI-H460 cells assessed as inhibition of cell growth incubated for 72 hrs by Celltiter-Glo luminescent assay. In kind it is functional, cell-based. Conditions: NCI-H460, 72 h. The method, boiled down:
as §1

Another data set relates to A-375. Put plainly: Antiproliferative activity against human A-375 cells assessed as inhibition of cell growth incubated for 72 hrs by Celltiter-Glo luminescent assay. The conditions noted are these: A-375, 72 h. Type of data set: functional, cell-based. The method in brief: as §1
A further data set concerns MDA-MB-231. Put plainly: Antiproliferative activity against human MDA-MB-231 cells assessed as inhibition of cell growth incubated for 72 hrs by Celltiter-Glo luminescent assay. In kind it is functional, cell-based. The conditions noted are these: MDA-MB-231, 72 h. The method in brief: as §1
The nature of data set [2]: Metabolic stability in dog liver microsomes assessed as intrinsic clearance at 1 uM incubated up to 60 mins in presence of NADPH by LC-MS/MS analysis. Conditions: read-out: CLH. Type of data set: ADME, Canis lupus familiaris, Microsome. The method in brief: (§2)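 Liver microsomes (0.5 mg/mL) incubated at 37 °C with compound at 1.0 μM final, 3 mM MgCl2 and 1 mM NADPH in 100 mM PBS pH 7.4. Samples taken at 0, 5, 15, 30, 60 min; remaining parent measured by LC-MS/MS. k = −slope, T1/2 = 0.693/k, CLint = k/microsomal protein concentration. Midazolam served as control.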
(Liver microsomes are a subcellular fraction often used to study metabolism.)

Data set [3] can be described thus: Metabolic stability in monkey liver microsomes assessed as intrinsic clearance at 1 uM incubated up to 60 mins in presence of NADPH by LC-MS/MS analysis. The conditions noted are these: rhesus monkey, read-out: CLH. In kind it is ADME, Macaca mulatta, Microsome. The method, boiled down:
as §2

Data set [4] is described as follows: Metabolic stability in rat liver microsomes assessed as half life at 1 uM incubated up to 60 mins in presence of NADPH by LC-MS/MS analysis. In kind it is ADME, Microsome. The method in brief: as §2
For another data set, the target named is CDK2/Cyclin A2 (Homo sapiens, UniProt P24941). Put plainly: Inhibition of CDK2/Cyclin A (unknown origin) preincubated for 20 mins followed by ATP addition and measured after 120 mins in presence of [33P-gamma] ATP by hotspot kinase assay. Type of data set: protein-complex assay. The method in brief: (§3)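 Radiometric filter-binding assay: kinase and substrate in 20 mM Hepes pH 7.5, 10 mM MgCl2, 1 mM EGTA, 0.02% Brij35, 0.02 mg/mL BSA, 0.1 mM Na3VO4, 2 mM DTT, 1% DMSO. Compound (top 1/10/27 μM, 3-fold serial dilutions) preincubated 20 min at 25 °C. ATP plus [γ-33P]ATP added to 10 μM final, reacted 120 min at 25 °C. IC50 from curve fit, duplicate mean.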

Data set [5] in a line: Metabolic stability in human liver microsomes assessed as half life at 1 uM incubated up to 60 mins in presence of NADPH by LC-MS/MS analysis. Type of data set: ADME, Microsome. The method, boiled down:
as §2

A short description of data set [6]: Metabolic stability in dog liver microsomes assessed as half life at 1 uM incubated up to 60 mins in presence of NADPH by LC-MS/MS analysis. Type of data set: ADME, Canis lupus familiaris, Microsome. The method in brief: as §2
Data set [7] is described as follows: Metabolic stability in monkey liver microsomes assessed as half life at 1 uM incubated up to 60 mins in presence of NADPH by LC-MS/MS analysis. Type of data set: ADME, Macaca mulatta, Microsome. The conditions noted are these: rhesus monkey. The method, boiled down: as §2
For the next data set, the system named is HepG2. Put plainly: Antiproliferative activity against human HepG2 cells assessed as inhibition of cell growth incubated for 72 hrs by Celltiter-Glo luminescent assay. Type of data set: functional, cell-based. The conditions noted are these: HepG2, 72 h. The method, boiled down: as §1
The subject of another data set is PANC-1. Put plainly: Antiproliferative activity against human PANC-1 cells assessed as inhibition of cell growth incubated for 72 hrs by Celltiter-Glo luminescent assay. Type of data set: functional, cell-based. Conditions: PANC-1, 72 h. The method in brief:
as §1

Data set [8] in a line: Metabolic stability in rat liver microsomes assessed as intrinsic clearance at 1 uM incubated up to 60 mins in presence of NADPH by LC-MS/MS analysis. The conditions noted are these: read-out: CLH. Type of data set: ADME, Microsome. The method, boiled down:
as §2

The next data set concerns A549. Put plainly: Antiproliferative activity against human A549 cells assessed as inhibition of cell growth incubated for 72 hrs by Celltiter-Glo luminescent assay. Type of data set: functional, cell-based. Conditions: A549, 72 h. The method in brief:
as §1

Another data set deals with HCT-116. Put plainly: Antiproliferative activity against human HCT-116 cells assessed as inhibition of cell growth incubated for 72 hrs by Celltiter-Glo luminescent assay. In kind it is functional, cell-based. Conditions: HCT-116, 72 h. The method, boiled down:
as §1

For the next data set, the target named is CDK9/cyclin T1 (Homo sapiens, UniProt P50750). Put plainly: Inhibition of CDK9/Cyclin T1 (unknown origin) preincubated for 20 mins followed by ATP addition and measured after 120 mins in presence of [33P-gamma] ATP by hotspot kinase assay. In kind it is protein-complex assay.
Data set [9] is described as follows: Metabolic stability in human liver microsomes assessed as intrinsic clearance at 1 uM incubated up to 60 mins in presence of NADPH by LC-MS/MS analysis. In kind it is ADME, Microsome. The conditions noted are these: read-out: CLH. The method in brief: as §2
A further data set deals with MIA PaCa-2. Put plainly: Antiproliferative activity against human MIA PaCa-2 cells assessed as inhibition of cell growth incubated for 72 hrs by Celltiter-Glo luminescent assay. Conditions: MIA PaCa-2, 72 h. Type of data set: functional, cell-based. The method in brief:
as §1

Data set [10] deals with MV4-11. Put plainly: Antitumor activity against human MV4-11 cells xenografted in Balb/c nude mouse assessed as reduction in tumor volume at 40 mg/kg, iv administered once daily for 21 days (reference value: 1.00 g). Conditions: time 21 day. In kind it is functional. In general terms: In xenograft studies the graft and the host belong to different species.
Data set [11] addresses Cyclin-dependent kinase 7/ cyclin H (Homo sapiens, UniProt P50613). Put plainly: Inhibition of CDK7/Cyclin H (unknown origin) preincubated for 20 mins followed by ATP addition and measured after 120 mins in presence of [33P-gamma] ATP by hotspot kinase assay. Type of data set: protein-complex assay. The method in brief: as §3
The next data set deals with CDK9/Cyclin K (Homo sapiens, UniProt P50750). Put plainly: Inhibition of CDK9/Cyclin K (unknown origin) preincubated for 20 mins followed by ATP addition and measured after 120 mins in presence of [33P-gamma] ATP by hotspot kinase assay. In kind it is protein-complex assay. The method in brief: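 HotSpot radioisotope filter-binding assay. Kinase and substrate were mixed at room temperature in 20 mM Hepes pH 7.5 with 10 mM MgCl2, 1 mM EGTA, 0.02% Brij35, 0.02 mg/mL BSA, 0.1 mM Na3VO4, 2 mM DTT and 1% DMSO. Compound was added in a 3-fold dilution series starting at 1, 10 or 27 μM and preincubated 20 min at 25 °C. ATP plus [γ-33P]ATP (10 μM final) was then added for 120 min at 25 °C. IC50 from curve fit, duplicate mean.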

The species entered for a further data set is Homo sapiens. Put plainly: Selectivity index, ratio of IC50 for CDK2/Cyclin A (unknown origin) to IC50 for CDK9/Cyclin T1 (unknown origin).

Sequence of CDK9/cyclin T1 (O60563 whole entry): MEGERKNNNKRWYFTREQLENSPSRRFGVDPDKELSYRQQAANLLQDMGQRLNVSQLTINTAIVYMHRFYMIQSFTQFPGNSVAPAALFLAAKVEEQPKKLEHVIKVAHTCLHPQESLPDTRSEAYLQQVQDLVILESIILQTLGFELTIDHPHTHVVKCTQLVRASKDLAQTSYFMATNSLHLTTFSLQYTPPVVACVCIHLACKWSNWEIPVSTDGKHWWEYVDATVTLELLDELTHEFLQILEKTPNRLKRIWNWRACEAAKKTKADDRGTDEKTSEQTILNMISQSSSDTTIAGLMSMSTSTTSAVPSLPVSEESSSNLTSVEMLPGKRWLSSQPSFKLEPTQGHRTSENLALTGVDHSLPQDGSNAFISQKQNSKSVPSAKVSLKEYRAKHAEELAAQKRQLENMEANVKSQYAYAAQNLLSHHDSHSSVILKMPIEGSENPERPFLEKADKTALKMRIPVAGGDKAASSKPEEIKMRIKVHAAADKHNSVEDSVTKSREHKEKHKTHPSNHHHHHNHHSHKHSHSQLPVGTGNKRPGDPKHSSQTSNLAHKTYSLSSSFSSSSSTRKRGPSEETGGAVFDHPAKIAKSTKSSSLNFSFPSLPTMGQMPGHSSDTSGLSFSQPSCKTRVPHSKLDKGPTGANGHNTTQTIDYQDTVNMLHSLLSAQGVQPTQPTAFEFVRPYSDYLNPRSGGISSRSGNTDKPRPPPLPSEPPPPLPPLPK
Sequence of CDK9/cyclin T1 (P50750 whole entry): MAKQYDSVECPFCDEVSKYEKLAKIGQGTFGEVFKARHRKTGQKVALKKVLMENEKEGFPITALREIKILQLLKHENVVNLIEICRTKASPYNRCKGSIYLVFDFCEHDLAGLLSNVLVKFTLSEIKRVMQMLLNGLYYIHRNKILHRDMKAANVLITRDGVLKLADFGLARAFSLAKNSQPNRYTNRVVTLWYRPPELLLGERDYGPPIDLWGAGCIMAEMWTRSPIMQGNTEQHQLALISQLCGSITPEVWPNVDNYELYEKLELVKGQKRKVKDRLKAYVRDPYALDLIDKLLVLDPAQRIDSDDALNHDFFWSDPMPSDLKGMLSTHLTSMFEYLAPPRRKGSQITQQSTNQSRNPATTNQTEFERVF
Sequence of CDK9/Cyclin K (P50750 whole entry): as above
Sequence of CDK9/Cyclin K (O75909 whole entry, further chain): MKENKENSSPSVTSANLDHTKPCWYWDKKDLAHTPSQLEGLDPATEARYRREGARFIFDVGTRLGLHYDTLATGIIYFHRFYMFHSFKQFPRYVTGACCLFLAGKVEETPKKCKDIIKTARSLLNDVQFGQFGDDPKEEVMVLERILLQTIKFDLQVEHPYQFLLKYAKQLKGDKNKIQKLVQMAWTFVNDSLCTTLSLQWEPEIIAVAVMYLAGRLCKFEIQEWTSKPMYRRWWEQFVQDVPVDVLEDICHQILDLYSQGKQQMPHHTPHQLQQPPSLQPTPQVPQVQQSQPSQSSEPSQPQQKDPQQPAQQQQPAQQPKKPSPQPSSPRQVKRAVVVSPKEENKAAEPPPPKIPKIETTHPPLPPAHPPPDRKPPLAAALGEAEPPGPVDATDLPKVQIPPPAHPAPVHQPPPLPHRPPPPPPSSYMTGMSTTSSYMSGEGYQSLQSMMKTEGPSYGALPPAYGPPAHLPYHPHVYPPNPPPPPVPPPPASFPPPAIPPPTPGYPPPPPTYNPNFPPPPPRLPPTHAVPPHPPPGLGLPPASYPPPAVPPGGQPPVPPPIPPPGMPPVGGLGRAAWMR
Sequence of Cyclin-dependent kinase 7/ cyclin H (P51946 whole entry): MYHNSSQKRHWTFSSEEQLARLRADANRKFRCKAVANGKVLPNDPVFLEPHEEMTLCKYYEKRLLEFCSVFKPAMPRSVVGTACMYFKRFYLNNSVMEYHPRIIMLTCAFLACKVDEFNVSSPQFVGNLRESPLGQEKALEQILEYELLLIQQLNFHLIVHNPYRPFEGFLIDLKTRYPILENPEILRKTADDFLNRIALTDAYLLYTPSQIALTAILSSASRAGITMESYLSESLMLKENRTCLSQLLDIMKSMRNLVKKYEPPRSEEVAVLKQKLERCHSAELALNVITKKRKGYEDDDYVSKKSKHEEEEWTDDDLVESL
Sequence of Cyclin-dependent kinase 7/ cyclin H (P50613 whole entry): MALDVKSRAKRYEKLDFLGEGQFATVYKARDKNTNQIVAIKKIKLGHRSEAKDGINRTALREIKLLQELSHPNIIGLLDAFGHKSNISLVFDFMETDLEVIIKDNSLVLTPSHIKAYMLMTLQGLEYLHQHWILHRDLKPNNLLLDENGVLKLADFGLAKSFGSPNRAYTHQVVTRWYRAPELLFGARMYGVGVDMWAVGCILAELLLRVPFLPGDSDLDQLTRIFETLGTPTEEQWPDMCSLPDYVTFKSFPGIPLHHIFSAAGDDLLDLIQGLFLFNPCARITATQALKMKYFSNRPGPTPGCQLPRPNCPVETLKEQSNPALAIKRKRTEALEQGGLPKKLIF

As for `COc1cc(F)ccc1-c1ccnc(Nc2ccc3c(N4CCOCC4)c(C(C)=O)c(=O)oc3c2)n1`, the IC50 with MOLM-13 came out at 260 nM; in the data set with NCI-N87 it was 3580 nM; with MV4-11 [1], 250 nM; in the data set on SW-620, 2700 nM; in the data set with BXPC-3, 910 nM; in the data set on NCI-H460, 2150 nM. Besides, the IC50 in the data set with A-375 turned out to be 960 nM; with MDA-MB-231, 1580 nM; on CDK2/Cyclin A2, 1330 nM; in the data set on HepG2, 560 nM; in the data set on PANC-1 it was 1880 nM; in the data set with A549 it was 2360 nM. Moreover, the results for the IC50 with HCT-116, at CDK9/cyclin T1 and in the data set on MIA PaCa-2 were 660 nM, 8.8 nM and 1600 nM, respectively. Besides, the microsomal CLint at 1 µM in data set [2] was 98.3 µL/min/mg; in data set [3], 62.5 µL/min/mg; in data set [8], 144 µL/min/mg; in [9] it was 41.4 µL/min/mg. The half-life at 1 µM turned out to be 9.61 min in [4], 33.5 min in data set [5], 14.1 min in data set [6] and 22.2 min in data set [7].

With `Cc1ncc2n1-c1ccc(Cl)cc1C(c1ccccc1F)=NC2` [MIDAZOLAM], the microsomal CLint at 1 µM in data set [2] is 1500 µL/min/mg; in [3] it was 551 µL/min/mg; in data set [8], 908 µL/min/mg; in data set [9], 287 µL/min/mg. Besides, the half-life at 1 µM in data set [4] came to 3.82 min; in data set [5], 12.1 min; in data set [6], 2.31 min; in data set [7], 6.29 min.

Consider `Nc1ccn([C@@H]2O[C@H](CO)[C@@H](O)[C@@H]2O)c(=O)n1` [CYTARABINE], for which, in the data set with MV4-11 [10], the Activity amounted to 0.26 g.

For `CC(=O)c1c(C)c2ccc(Nc3nccc(-c4cccnc4)n3)cc2oc1=O`, the IC50 with MV4-11 [1] is 12900 nM; in [11], more than 27000 nM; at CDK9/Cyclin K, 235 nM; at CDK2/Cyclin A2, 1210 nM; at CDK9/cyclin T1, 184 nM. The Ratio IC50 in the data set listed under Homo sapiens was determined as 7.
